IC50, ED50 and Ratio data for two molecules are collected here from ChEMBL document CHEMBL1123786, “Design of nonpeptidal ligands for a peptide receptor: cholecystokinin antagonists” (J Med Chem, 1987).

Each structure is given as a SMILES string.

By IC50 is commonly meant the concentration needed to halve the response being measured. By ED50 is commonly meant the dose that gives a 50% effect, or the effect in half of the subjects. Low readings indicate an effect at a small dose, high ones a need for a large dose.

In assay [1] the target is GABA-A receptor; anion channel. In words: Displacement of [3H]flunitrazepam from GABA-A benzodiazepine receptor of guinea pig brain. Also on record: species or system Cavia porcellus. A general note: In a radioligand displacement assay an active substance lowers the binding of a labelled ligand.
Assay [2] deals with Mus musculus. In words: In vivo activity on the basis of the ability to antagonize CCK-8 inhibition of charcoal meal gastric emptying in mice after oral administration. The format is functional. The conditions noted are these: Stomach. The essentials: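 Oral dosing of mice (N ≥ 10/dose) 1 h before sc CCK-8 at 80 μg/kg. The charcoal meal followed CCK-8 by 5 min, with gastric emptying scored 5 min after that. ED50 was obtained by regression analysis using at least three dose levels.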

For another assay, the target named is T1, Cholecystokinin receptor (Rattus norvegicus, UniProt P30551+P30553).
T1 sequence (P30551 whole entry): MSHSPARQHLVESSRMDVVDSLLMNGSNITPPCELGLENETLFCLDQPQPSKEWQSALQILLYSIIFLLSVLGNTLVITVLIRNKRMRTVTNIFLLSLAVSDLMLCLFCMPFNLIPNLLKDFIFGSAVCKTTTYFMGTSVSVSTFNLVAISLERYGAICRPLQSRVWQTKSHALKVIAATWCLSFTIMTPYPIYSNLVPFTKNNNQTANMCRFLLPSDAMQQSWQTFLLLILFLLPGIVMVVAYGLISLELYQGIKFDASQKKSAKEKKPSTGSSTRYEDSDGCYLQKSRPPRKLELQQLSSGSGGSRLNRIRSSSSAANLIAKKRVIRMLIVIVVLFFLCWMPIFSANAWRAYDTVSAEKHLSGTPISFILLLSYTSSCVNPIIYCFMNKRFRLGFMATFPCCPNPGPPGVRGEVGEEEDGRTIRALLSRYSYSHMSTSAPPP
T1 sequence (P30553 whole entry): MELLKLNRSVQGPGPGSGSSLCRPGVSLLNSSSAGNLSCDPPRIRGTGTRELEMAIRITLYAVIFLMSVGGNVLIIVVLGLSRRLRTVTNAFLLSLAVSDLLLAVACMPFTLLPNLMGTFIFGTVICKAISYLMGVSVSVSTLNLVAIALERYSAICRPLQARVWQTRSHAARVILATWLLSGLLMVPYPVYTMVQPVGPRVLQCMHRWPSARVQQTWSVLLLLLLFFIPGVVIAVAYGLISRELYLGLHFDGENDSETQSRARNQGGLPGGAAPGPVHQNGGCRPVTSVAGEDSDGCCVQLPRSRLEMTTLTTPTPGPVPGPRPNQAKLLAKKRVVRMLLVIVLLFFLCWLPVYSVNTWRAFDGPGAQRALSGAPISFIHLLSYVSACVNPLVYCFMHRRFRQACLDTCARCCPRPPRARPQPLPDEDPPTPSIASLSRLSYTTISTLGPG
The format is protein assay.

The species named for the next assay is Rattus norvegicus. In words: Selectivity of binding to pancreatic CCK and brain benzodiazepine receptors, ratio of IC50.
Assay [3] deals with Mus musculus. In words: In vivo activity on the basis of the ability to antagonize CCK-8 inhibition of charcoal meal gastric emptying in mice after intraperitoneal administration. The format is functional. The conditions noted are these: Stomach, ip. The essentials:
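Mice dosed intraperitoneally 1 h before CCK-8 (80 μg/kg, sc), N ≥ 10/dose. A charcoal meal was given 5 min after CCK-8 and gastric emptying was measured 5 min later. ED50 was derived by regression from at least three dose levels.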

In the case of `Cc1nnc2n1-c1ccccc1C(c1ccccc1F)=N[C@@H]2Cc1c[nH]c2ccccc12`, the results for the IC50 (in assay [1]; against Cholecystokinin receptor) were 800 nM and 1200 nM, respectively. Also, in the assay with Mus musculus [2], the median effective dose (ED50) is 76 mg/kg. The Ratio in the assay filed under Rattus norvegicus came out at 1.5.
Consider `CN1C(=O)[C@@H](Cc2c[nH]c3ccccc23)N=C(c2ccccc2F)c2ccccc21`, for which the figures for the IC50 (in assay [1]; against Cholecystokinin receptor) were greater than 100000 nM and 270 nM, respectively. The 50% effective dose (ED50) in the assay on Mus musculus [3] was 15 mg/kg; with Mus musculus [2], 25 mg/kg.
